Tests used:
[1] = molecular target: T1, S-adenosylmethionine decarboxylase proenzyme (Homo sapiens) (UniProt P17707)
T1 sequence (whole entry): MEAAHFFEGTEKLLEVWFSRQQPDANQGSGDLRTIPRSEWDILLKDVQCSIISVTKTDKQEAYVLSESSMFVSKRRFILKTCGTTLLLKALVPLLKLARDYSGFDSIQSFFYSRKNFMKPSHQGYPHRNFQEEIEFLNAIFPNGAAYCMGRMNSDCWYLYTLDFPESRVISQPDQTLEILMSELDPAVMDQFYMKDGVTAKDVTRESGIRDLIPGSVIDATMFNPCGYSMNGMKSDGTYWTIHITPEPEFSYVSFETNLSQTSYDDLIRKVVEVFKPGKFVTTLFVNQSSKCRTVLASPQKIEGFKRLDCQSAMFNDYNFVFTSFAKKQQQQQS

[2] = In vitro inhibition against rat aorta semicarbazide-sensitive amine oxidase; type: tissue-based
Ornithine decarboxylase = molecular target: T2, Ornithine decarboxylase (Rattus norvegicus, UniProt P09057); assay: In vitro inhibition against ornithine decarboxylase
T2 sequence (P09057 whole entry): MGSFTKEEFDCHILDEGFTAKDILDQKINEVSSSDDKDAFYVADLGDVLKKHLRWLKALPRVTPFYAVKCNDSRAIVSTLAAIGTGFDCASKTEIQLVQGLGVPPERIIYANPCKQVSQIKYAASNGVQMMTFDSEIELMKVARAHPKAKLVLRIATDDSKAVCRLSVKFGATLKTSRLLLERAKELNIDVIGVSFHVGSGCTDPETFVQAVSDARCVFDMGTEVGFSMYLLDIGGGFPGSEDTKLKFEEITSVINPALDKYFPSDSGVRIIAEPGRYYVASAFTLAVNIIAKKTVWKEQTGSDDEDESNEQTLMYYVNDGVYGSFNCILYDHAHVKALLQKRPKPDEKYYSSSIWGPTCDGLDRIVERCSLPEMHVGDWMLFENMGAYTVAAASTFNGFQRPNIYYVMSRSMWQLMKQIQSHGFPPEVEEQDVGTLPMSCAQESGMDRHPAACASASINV
Method in brief: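 Time-dependent inactivation of partially purified rat liver ODC (thioacetamide-induced, acid treatment at pH 4.6). Enzyme incubated at 37 °C in 30 mM phosphate pH 7.1, 5 mM DTT and 0.1 mM pyridoxal phosphate with varied inhibitor concentrations. Aliquots were assayed at intervals. Half-inactivation times were plotted against 1/[I] (Kitz–Wilson, least-squares fit) to give apparent K_I and τ1/2.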

[3] = molecular target: ornithine decarboxylase (Rattus norvegicus) (UniProt P09057); assay: Time of half-inactivation of ornithine decarboxylase extrapolated to infinite inhibitor concentration was determined; details: in vitro

SMILES	Ka [1] [µM]	Ki [2] [µM]	Ki (Ornithine decarboxylase) [µM]	half-inactivation time [3] [min]
NCCCCN	16			
C#CC(N)CC(F)(F)CN (stereo unspecified)		0.1		
NCCCC(N)(CF)C(=O)O (stereo unspecified)			2.7	2.6
C#C[C@@H](N)CC[C@H](C)N			3	1.7
